# Assays:
# Smad3 phosphorylation [1] = test: N protein-induced Smad3 phosphorylation/activation in HFL-1 cells; assay type: cell-based, human
# TβRI polymerization = TβRI polymerization (Homo sapiens, UniProt P36897); test: Crosslinking assay, N protein-induced TβRI polymerization; assay type: cell-based; details: HFL-1 cells, 24 h
# [2] = test system: Smad2/3 nuclear translocation; test: Smad2/3 nuclear translocation in HFL-1 cells; assay type: cell-based, human; details: 24 h
# Outline: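 HFL-1 cells expressing N protein treated with test compound for 24 h. Fixed in 4% formaldehyde and blocked in PBS with 3% BSA and 0.2% Triton X-100. Primary antibody overnight at 4°C; secondary antibody 1 h at room temperature in the dark; nuclei stained with DAPI for 10 min. Smad2/3 localization imaged by confocal microscopy.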
# TβRI phosphorylation = test: N protein-induced TβRI phosphorylation in HFL-1 cells; assay type: cell-based, human; details: 10 μM, 24 h
# α-SMA = test: N protein-induced α-SMA/COL1A1 expression; assay type: cell-based, human
# Outline: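 HFL-1 cells transfected with N protein plasmid, then exposed to test compounds (10 µM for derivative comparison; otherwise varied times and doses). α-SMA and COL1A1 measured by western blot, normalized to tubulin. For collagen secretion, culture medium concentrated, held 16 h at 4°C and centrifuged; pellet dissolved in 0.05 M acetic acid, stained with Sirius red, washed, extracted, and read at 530 nm.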
# [3] = test system: primary bone marrow-derived macrophages (BMDMs) and primary neutrophils; assay type: cell-based; details: mouse primary lung fibroblasts expressing N protein, 20 μM
# Outline: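 BMDMs: mouse tibial marrow flushed, red cells lysed, filtered at 40 µm, cultured 8 days in DMEM with 25% L929-conditioned medium. Neutrophils: isolated from marrow on a Percoll gradient (52/64/72%) at 1,545 g for 30 min at room temperature; 64/72% interface collected. Migration of both cell types toward N protein-expressing primary lung fibroblasts assessed.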
# [4] = test system: THP1 macrophages and differentiated HL60 neutrophils; test: Transwell chemotaxis assay, recruitment by N protein-expressing HFL-1 cells; assay type: cell-based, human; details: 20 μM
# Outline: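 HFL-1 cells in 24-well plates transfected with plasmids for 12 h, then switched to serum-free Ham's F12 for a further 24 h. THP-1 macrophages seeded in the upper transwell chamber and incubated 16 h. Non-migrated cells removed with a swab; migrated cells stained with crystal violet.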
# [5] = Body and organ weight, behavior during RMY-205 administration; assay type: in vivo, mice
# Smad3 phosphorylation [6] = test: Nocodazole-induced Smad3 phosphorylation; assay type: cell-based, human; details: HFL-1, LX-2, and AC-16 cells; nocodazole 100 ng/mL, 12 h
# MH1-MH2 interaction = MH1-MH2 interaction (Homo sapiens, UniProt P84022); test: coIP and GST pull-down, MH1-MH2 interaction of Smad3; assay type: biochemical; details: coIP assay, GST pull-down assay
# Chain of MH1-MH2 interaction (P84022 10-136 limits assumed): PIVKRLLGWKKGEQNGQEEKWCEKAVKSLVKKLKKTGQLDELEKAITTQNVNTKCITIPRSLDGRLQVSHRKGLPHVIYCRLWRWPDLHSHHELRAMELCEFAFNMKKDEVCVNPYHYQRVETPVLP
# Chain of MH1-MH2 interaction (P84022 232-425 partner limits assumed): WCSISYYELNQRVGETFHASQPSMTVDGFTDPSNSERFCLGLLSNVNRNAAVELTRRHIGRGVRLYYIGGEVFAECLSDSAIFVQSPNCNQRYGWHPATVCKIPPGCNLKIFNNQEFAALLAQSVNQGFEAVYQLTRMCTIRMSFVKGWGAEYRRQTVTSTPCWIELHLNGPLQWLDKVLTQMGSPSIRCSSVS
# Outline: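 GST-tagged proteins expressed in E. coli BL21 and purified on glutathione-sepharose; His-tagged proteins purified on Ni-NTA. GST or GST-fusion bound to glutathione beads in PBS for 1 h at 4°C, washed with PBS, then with modified NP-40 buffer. CoIP: lysates incubated 3 h with antibody plus protein G-Sepharose, washed, and immunoblotted.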
# TGF-β/Smad signaling = test: TGF-β-induced Smad3 phosphorylation and α-SMA/COL1A1 expression in cell lines; assay type: cell-based, human; details: 36 h
# Smad2 = Smad2 (Homo sapiens, UniProt Q15796); test: ITC assay, binding to Smad2; details: GST-tagged protein
# Chain of Smad2 (Q15796 whole entry): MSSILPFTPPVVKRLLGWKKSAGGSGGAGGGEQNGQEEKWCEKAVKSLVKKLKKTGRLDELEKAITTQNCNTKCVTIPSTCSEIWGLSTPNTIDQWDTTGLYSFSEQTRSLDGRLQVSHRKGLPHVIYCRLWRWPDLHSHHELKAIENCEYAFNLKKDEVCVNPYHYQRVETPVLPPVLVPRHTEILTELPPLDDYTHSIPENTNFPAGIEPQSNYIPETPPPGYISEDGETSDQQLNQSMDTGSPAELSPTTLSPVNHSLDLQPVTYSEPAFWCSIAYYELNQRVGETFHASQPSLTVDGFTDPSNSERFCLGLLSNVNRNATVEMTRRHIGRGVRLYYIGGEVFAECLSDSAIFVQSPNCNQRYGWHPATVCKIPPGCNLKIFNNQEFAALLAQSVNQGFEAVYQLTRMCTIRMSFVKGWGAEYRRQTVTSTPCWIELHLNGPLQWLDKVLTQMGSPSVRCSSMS
# [7] = test system: primary mouse pulmonary fibroblasts; assay type: cell-based; details: 20 μM, 36 h
# Outline: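 Primary pulmonary fibroblasts grown out from minced mouse lung (1 mm³ explants) in DMEM with 10% FBS; medium changed every 2 days, passaged with trypsin after one week. Cells transfected with N protein plasmid, then treated with test compound at 20 µM for 36 h. α-SMA and COL1A1 measured by western blot, normalized to tubulin.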
# [8] = test system: N protein-induced pulmonary fibrosis; test: N protein; assay type: in vivo, C57BL/6J mice; details: 10 mg/kg weekly for 30 days
# Outline: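 Male C57BL/6J mice (8 weeks) given N protein-expressing AAV or control AAV intranasally in 50 µL PBS. From day 4, test compound 10 mg/kg in saline given i.p. weekly. Sacrificed at day 30; n = 6 per group. Lung Smad3 phosphorylation assessed by western blot.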
# [9] = test system: Adriamycin-induced renal fibrosis; test: Adriamycin-induced renal fibrosis mouse model; assay type: in vivo, C57BL/6J mice; details: 3 mg/kg intraperitoneally daily, 7 days
# TβRI-Smad2 interaction = TβRI-Smad2 interaction (Homo sapiens, UniProt Q15796); test: Co-IP, N protein-induced TβRI-Smad2 interaction; assay type: cell-based; details: coIP
# Chain of TβRI-Smad2 interaction (Q15796 2-467 limits assumed): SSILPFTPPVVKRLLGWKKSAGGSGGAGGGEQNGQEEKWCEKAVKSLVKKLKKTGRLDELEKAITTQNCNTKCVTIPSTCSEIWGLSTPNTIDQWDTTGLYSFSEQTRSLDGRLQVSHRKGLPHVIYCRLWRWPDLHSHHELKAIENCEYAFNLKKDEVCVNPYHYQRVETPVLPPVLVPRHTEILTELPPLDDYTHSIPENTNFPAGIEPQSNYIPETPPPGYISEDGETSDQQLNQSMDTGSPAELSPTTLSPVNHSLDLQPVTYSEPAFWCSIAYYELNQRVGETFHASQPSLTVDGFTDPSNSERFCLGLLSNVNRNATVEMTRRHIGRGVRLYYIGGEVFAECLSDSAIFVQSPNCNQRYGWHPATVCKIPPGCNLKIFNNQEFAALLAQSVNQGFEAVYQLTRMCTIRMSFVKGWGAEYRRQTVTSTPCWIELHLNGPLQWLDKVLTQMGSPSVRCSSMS
# Outline: (§1)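 HFL-1 cells transfected with an N protein plasmid using ViaFect. Lysates incubated 3 h with primary antibody plus protein G-Sepharose beads. Beads washed three times with NP-40 lysis buffer. Immunoprecipitates boiled in SDS loading buffer, resolved by SDS-PAGE, transferred to PVDF and probed; bands detected by enhanced chemiluminescence.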
# TβRI = TβRI (Homo sapiens, UniProt P36897); test: ITC assay, binding to TβRI; details: GST-tagged protein
# Chain of TβRI (P36897 34-503): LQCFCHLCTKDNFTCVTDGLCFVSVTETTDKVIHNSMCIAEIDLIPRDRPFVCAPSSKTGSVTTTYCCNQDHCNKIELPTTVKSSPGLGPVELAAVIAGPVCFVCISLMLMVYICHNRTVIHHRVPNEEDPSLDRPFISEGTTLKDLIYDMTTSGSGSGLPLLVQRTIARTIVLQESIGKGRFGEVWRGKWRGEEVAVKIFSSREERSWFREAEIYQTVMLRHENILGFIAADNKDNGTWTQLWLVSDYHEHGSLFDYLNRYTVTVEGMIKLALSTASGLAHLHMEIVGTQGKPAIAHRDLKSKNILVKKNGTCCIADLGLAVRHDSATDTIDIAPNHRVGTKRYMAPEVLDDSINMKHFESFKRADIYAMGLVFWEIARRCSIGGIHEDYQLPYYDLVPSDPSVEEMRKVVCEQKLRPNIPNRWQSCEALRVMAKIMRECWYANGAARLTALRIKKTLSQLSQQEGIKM
# [10] = test system: CAGA luciferase reporter gene (a Smad3/4-dependent reporter); test: CAGA luciferase reporter; assay type: cell-based, human; details: 20 μM, Smad3-dependent manner
# Outline: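 Cells co-transfected with a CAGA luciferase reporter (Smad3/4-dependent), a β-galactosidase expression vector and other plasmids, including N protein. Lysed 24 h after transfection; luciferase and β-gal activities measured. Luciferase activity normalized to β-gal to correct for transfection efficiency.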
# [11] = test system: Smad3 binding to promoters; test: ChIP assay, Smad3 binding to cytokine gene promoters in HFL-1 cells; assay type: cell-based, human; details: ChIP analysis
# Outline: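 HFL-1 cells crosslinked with 1% formaldehyde for 10 min at room temperature, washed in ice-cold PBS, and lysed in SDS lysis buffer (1% SDS, 10 mM EDTA, 50 mM Tris pH 8.1) with protease inhibitors. Chromatin sonicated to 500–1000 bp, then incubated overnight at 4°C with antibody or rabbit IgG. Complexes pulled down on protein G-Sepharose, washed, eluted, crosslinks reversed, proteinase K-treated.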
# [12] = test system: IL6, IL8, CCL2, CXCL10 mRNA; test: qRT-PCR of N protein-induced cytokine mRNA in HFL-1 cells; assay type: cell-based, human; details: 20 μM
# MH1 domain of Smad3 = MH1 domain of Smad3 (Homo sapiens, UniProt P84022); test: ITC assay, binding to MH1 domain of Smad3
# Chain of MH1 domain of Smad3 (P84022 10-136 limits assumed): as the sequence (P84022 10-136 limits assumed) above
# [13] = test system: N protein-TβRI, TβRI-TβRII, TβRI-FKBP12 interactions; test: Co-IP, interactions N protein-TβRI, TβRI-TβRII, TβRI-FKBP12; assay type: cell-based, human; details: HFL-1 cells
# Outline: as §1
# [14] = Pharmacokinetic analysis in ICR mice; assay type: in vivo; details: male, mouse, plasma
# Outline: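 Male ICR mice (8 weeks) received a single dose of test compound: 2 mg/kg i.v., or 10 mg/kg i.p. or by oral gavage. Blood sampled at 5, 15 and 30 min and at 1, 2, 4, 8 and 24 h. Plasma obtained by centrifugation at 1,500g for 10 min, and compound content in plasma assayed.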
# Smad2 phosphorylation = test: N protein-induced Smad2 phosphorylation in HFL-1 cells; assay type: cell-based, human; details: 20 μM, 36 h
# Outline: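 HFL-1 cells transfected overnight with N protein plasmid, then exposed to test compound for 36 h (20 µM unless specified). Lysates boiled 10 min in SDS buffer, run on SDS-PAGE, transferred to PVDF and immunoblotted with ECL detection. p-Smad2 and p-Smad3 band intensities normalized to tubulin.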
# Smad3 = Smad3 (Homo sapiens, UniProt P84022); test: ITC assay, RMY-205 binding to Smad3
# Chain of Smad3 (P84022 whole entry): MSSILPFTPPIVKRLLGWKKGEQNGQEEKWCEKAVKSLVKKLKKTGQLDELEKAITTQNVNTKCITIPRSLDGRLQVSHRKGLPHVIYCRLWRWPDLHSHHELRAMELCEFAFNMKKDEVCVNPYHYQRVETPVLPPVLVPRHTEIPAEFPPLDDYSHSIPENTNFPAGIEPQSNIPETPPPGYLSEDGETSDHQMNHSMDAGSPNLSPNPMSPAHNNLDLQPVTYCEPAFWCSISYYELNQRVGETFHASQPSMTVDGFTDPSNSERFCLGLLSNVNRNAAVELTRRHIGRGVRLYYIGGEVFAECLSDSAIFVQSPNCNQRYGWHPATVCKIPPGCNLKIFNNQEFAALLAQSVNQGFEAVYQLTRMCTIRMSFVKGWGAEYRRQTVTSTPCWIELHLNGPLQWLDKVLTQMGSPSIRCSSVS
# Outline: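 Isothermal titration calorimetry. Sample cell loaded with GST-Smad3 at 20 µM; injector loaded with test compound at 0.2 mM. Compound titrated stepwise into the Smad3 solution, with PBS as control. Heat changes analyzed to derive binding.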
# Chain of TβRI polymerization (P36897 34-503): as the sequence (P36897 34-503) above
structure (smiles),measurement,setting,value
COc1cc2c(cc1OC)CN(C(=O)/C=C/c1c(-c3ccccc3)n(C)c3ncccc13)CC2 [(E)-SIS3],N protein-induced Smad3 activation,"Smad3 phosphorylation [1]; 3 μM, 36 h",no inhibitory effect
"Cc1cccc(-c2[nH]c(C(C)(C)C)nc2-c2ccc3c(c2)OCO3)n1 [SB505124, reference compound]","N protein-induced Smad phosphorylation, nuclear translocation, and transactivation activity","Smad3 phosphorylation [1]; 10 μM, 24 h",lost its ability to induce
same,N protein-induced TβRI polymerization,TβRI polymerization; 10 μM,could not prevent
same,Smad2/3 localization in the presence of N protein,[2]; 10 μM,remain in the cytosol
same,N protein-induced TβRI phosphorylation,TβRI phosphorylation,could block
same,N protein-induced expression of α-SMA and COL1A1,"α-SMA; HFL-1 cells, 10 μM, 24 h",failed to elevate
"O=c1c(O)c(N2CCN(Cc3ccc(Br)cc3F)CC2)oc2ccccc12 [RMY-205, 2-(4-(4-bromo-2-fluorobenzyl)piperazin-1-yl)-3-hydroxy-4H-chromen-4-one]",recruitment of primary BMDMs and primary neutrophils,[3],abolished
same,recruiting THP1 macrophages and differentiated HL60 neutrophils by N protein,[4],attenuation
same,N protein-induced phosphorylation of Smad3,"Smad3 phosphorylation [1]; 20 μM, 36 h",inhibition
same,"weight of the mice and of various organs (heart, liver, spleen, lungs, kidneys)",[5]; 10 mg/kg for 30 days,not significantly changed
same,"behavior, weight of the body or various organs",[5]; during administration of RMY-205,no abnormal behavior or weight loss
same,nocodazole-induced Smad3 phosphorylation,Smad3 phosphorylation [6],inhibited
same,interaction between MH1 and MH2 domains,MH1-MH2 interaction,substantially enhance
same,TGF-β-induced Smad3 phosphorylation and α-SMA and COL1A1 expression,"TGF-β/Smad signaling; HFL-1, AC16, LX-2 and human primary dermal cells, TGF-β 2 ng/mL",effectively inhibited
same,"inhibition of TGF-β-induced Smad3 phosphorylation and α-SMA expression, compared with (E)-SIS3","TGF-β/Smad signaling; HFL-1 cells, (E)-SIS3 3 μM",comparable with that by (E)-SIS3
same,N protein-induced TβRI polymerization,TβRI polymerization; 20 μM,not influenced
same,binding to Smad2,Smad2,not to either Smad2 or TβRI
same,"N protein-elevated mRNA of CCL2, CXCL10, and IL-6 expression and their release levels",[7],suppression
same,N protein-induced α-SMA and COL1A1 expression,[7],significantly inhibited
same,N protein-induced phosphorylation of Smad3 in lung,[8],suppression
same,"N protein-induced secretion of CCL2, CXCL10, and IL-6 in bronchoalveolar lavage fluid",[8],suppression
same,N protein-promoted infiltration of macrophages and neutrophils in the lung tissue,[8],markedly attenuated
same,"alveolar septal thickening, α-SMA expression and collagen deposition",[8]; intraperitoneally,alleviated alveolar septal thickening and decreased α-SMA expression and collagen deposition
same,N protein-induced Smad2/3 nuclear translocation,[2]; 20 μM,blocked
same,"renal fibrosis, Smad3 phosphorylation and COL1A1 expression induced by Adriamycin",[9],effectively alleviate
same,N protein-induced TβRI interaction with Smad2,TβRI-Smad2 interaction,not with Smad2
same,binding to TβRI,TβRI,not to either Smad2 or TβRI
same,N protein-induced transactivation activity of Smad,[10],inhibited
same,Smad3 binding to the promoters of genes of cytokines,[11],inhibited
same,"N protein-induced mRNA expression of IL6, IL8, CCL2, and CXCL10",[12],downregulated
same,Kd,MH1 domain of Smad3,13.3 µM
same,"interactions between N protein and TβRI, TβRI and TβRII, or TβRI and FKBP12",[13],did not interfere
same,AUC,"[14]; ip, 10 mg/kg",2.13 µg·h/mL
same,AUC(0-inf),"[14]; ip, 10 mg/kg",2.13 µg·h/mL
same,Cmax,"[14]; ip, 10 mg/kg",1.82 µg/mL
same,Tmax,"[14]; ip, 10 mg/kg",0.19 h
same,bioavailability,"[14]; ip, 10 mg/kg",42.8%
same,half-life,"[14]; ip, 10 mg/kg",8.26 h
same,AUC,"[14]; iv, 2 mg/kg",0.995 µg·h/mL
same,AUC(0-inf),"[14]; iv, 2 mg/kg",0.995 µg·h/mL
same,Vd,"[14]; iv, 2 mg/kg",3 L/kg
same,clearance,"[14]; iv, 2 mg/kg",2.04 L/h/kg
same,half-life,"[14]; iv, 2 mg/kg",1.98 h
same,AUC,"[14]; po, 10 mg/kg",1.87 µg·h/mL
same,AUC(0-inf),"[14]; po, 10 mg/kg",1.87 µg·h/mL
same,Cmax,"[14]; po, 10 mg/kg",1.04 µg/mL
same,Tmax,"[14]; po, 10 mg/kg",0.33 h
same,bioavailability,"[14]; po, 10 mg/kg",37.6%
same,half-life,"[14]; po, 10 mg/kg",2.55 h
same,N protein-induced α-SMA and COL1A1 expression levels and collagen secretion,"α-SMA; HFL-1 cells, time- and dose-dependent manner",downregulate
same,α-SMA inhibition ratio (%),"α-SMA; N-protein transfected HFL-1 cells, 10 μM, 24 h",50.9 ± 14.0%
same,N protein-induced phosphorylation of Smad2,Smad2 phosphorylation,not of Smad2
same,Kd,Smad3,8 µM

# From article PMC9990178 (Cell Chemical Biology, 2023)
